Bioassay records (PubChem BioAssay)
Cl transport mod: KCC2 (human) Cl- transport modulation | 190,000 compounds, 2.2% hits | B-score of Tl+ flux slope (higher = more flux/activation; lower = inhibition) at 10 µM | Q9H2X9 | KCC2 cells, thallium flux FluoZin-2 fluorescence;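 active means thallium flux slope and its plate-corrected score both differing from the plate sample mean at a set confidence after two filtering rounds, in either direction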;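 further: slope of fluorescence scaled to starting intensity during 10 to 20 s after thallium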
KCNK3 inh: human KCNK3 channel inhibition, primary screen. O14649. CHO-KCNK3 thallium flux, FluxOR fluorescence; active compounds read low. B-score at 10 µM. 340,000 compounds, 0.84% hits;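 active means B-score under library mean minus 4 SD, starting fluorescence ratio at most library mean plus 5 SD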;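 further: more negative B-score means stronger inhibition of thallium flux through KCNK3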
KCNQ1 inh: human KCNQ1 channel inhibition; P51787; CHO-K1 KCNQ1, FluxOR thallium flux fluorescence; active compounds read high; B-score at 10 µM; 310,000 compounds, 1.3% hits; AID 2642;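 active means compounds whose thallium flux B-score, printed positive for inhibition, exceeds three library SD while starting fluorescence stays within three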;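 further: channel opened by potassium depolarization with thallium stimulus after 20 min compound exposure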
KCNQ1 act: potentiators or activators of human KCNQ1 potassium channel. 310,000 compounds, 0.35% hits. CHO-K1 KCNQ1, thallium flux FluxOR fluorescence; active compounds read high. AID 2648. P51787. B-score at 10 µM;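 active means fluorescence ratio B-score, a plate-corrected score, at least three library SD, with initial intensity B-score within 5 SD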
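Schedule – 37 °C overnight plating, 90-min dark dye load, 20-min compound pretreatment · System – stable KCNQ1 CHO-K1 line · Probe or stimulus – thallium- and potassium-containing depolarizing buffer · Measured by – kinetic FluxOR fluorescence, 10 s baseline plus 110 s post-stimulus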
hERG rescue: hERG (human) protection from proarrhythmic block. Q12809. CHO-hERG, FluxOR thallium flux, dofetilide IC70 present. activation (rescue from dofetilide block), less the hit threshold, % at 10 µM. 310,000 compounds, 0.51% hits. AID 1511;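 active means activation above the mean of controls blocked by dofetilide plus 5 SD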;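 further: thallium influx through hERG after potassium depolarization seen as dye fluorescence rise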
KCNK9 inh: inhibitors of human KCNK9 two-pore domain potassium channel | HEK293 KCNK9, FluxOR thallium flux fluorescence; active compounds read low | B-score at 10 µM | AID 488922 | 310,000 compounds, 1.2% hits;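 active means ratio B-score over 3 SD below the library mean, with starting fluorescence within 5 SD of its mean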;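 further: negative B-score means less thallium flux so channel inhibition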
KCC2 secondary: KCC2 (human) modulation, secondary assay; 3,700 compounds, 15% hits; shares compounds with Cl transport mod; HEK293-KCC2, thallium flux, FluoZin2 fluorescence; active compounds read high; normalised thallium flux (F/F0 slope) at 10 µM;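 active means thallium flux slope above the same plate's solvent-only control mean plus 3 SD; inconclusive means the two replicate wells disagree; inactive means no significant difference from solvent-only control wells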
KCC2 bumet counter: thallium flux persisting under bumetanide in KCC2 cells, counter-screen secondary assay. 3,700 compounds, 49% hits. shares compounds with Cl transport mod. HEK293-KCC2 + bumetanide/ouabain, thallium flux FluoZin2; active compounds read high. normalized thallium flux at 10 µM;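 active means thallium entry rate above the same plate's blocked-transporter control wells by more than 3 SD; inconclusive means the two repeat wells disagree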;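 further: raw slope of fluorescence over initial fluorescence between 10 and 20 s after thallium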
KCC2 secondary2: confirmation of human KCC2 transport modulators. shares compounds with Cl transport mod. normalized thallium flux at 10 µM. HEK293-KCC2, thallium flux FluoZin2 fluorescence; actives lie on both sides; F/F0 rise rate, 10–20 s post-thallium. 3,700 compounds, 23% hits;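 active means thallium flux slope more than 3 SD above or below the plate's solvent-only control mean, mostly below; inconclusive means the two repeat wells disagreed; inactive means no significant shift from solvent-only controls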
HEK counter1: counter-screen for KCC2 modulators: effect in parental HEK293 cells | shares compounds with Cl transport mod | thallium flux FluoZin2, ouabain; baseline-ratio fluorescence slope, 10–20 s after thallium | thallium flux rate (normalised fluorescence) at 10 µM | 3,700 compounds, 46% hits;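 active means thallium flux rate significantly above the same plate's solvent-only control wells, beyond their mean plus 3 SD; inconclusive means the two replicate wells gave conflicting results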
KCC2 ouabain: modulates human KCC2 on retest with ouabain; shares compounds with Cl transport mod; HEK293-KCC2, thallium flux FluoZin2 fluorescence; bidirectional: low = inhibitor, high = activator; raw Tl+ flux slope (below DMSO = inhibition, above = activation) at 10 µM; 3,700 compounds, 48% hits;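 active means thallium flux slope beyond 3 SD from same-plate DMSO control mean in most replicates, usually higher, sometimes lower; inconclusive means repeat tests gave conflicting results; inactive means no significant difference from controls in most replicates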;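 further: slope of initial-normalized fluorescence between seconds 10 and 20 after thallium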
HEK counter2: parental HEK flux effect, counter-screen 2 | 3,700 compounds, 33% hits | thallium flux slope at 10 µM | HEK293 parental, thallium flux FluoZin-2 fluorescence slope | shares compounds with Cl transport mod;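 active means thallium flux slope above the same plate's solvent-control mean plus 3 SD in both duplicate wells; inconclusive means duplicate wells that disagreed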;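 further: run without ouabain in cells lacking the KCC2 cotransporter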
A number is an active result; - = inactive; ? = inconclusive; . = not tested or not shown. Rows were chosen to be rich in hits. Some 4.1% of all compounds tested hit in one or more screens of this group.

SMILES	Cl transport mod	KCNK3 inh	KCNQ1 inh	KCNQ1 act	hERG rescue	KCNK9 inh	KCC2 secondary	KCC2 bumet counter	KCC2 secondary2	HEK counter1	KCC2 ouabain	HEK counter2
COc1ccc(C(=O)Nc2nncs2)cc1S(=O)(=O)N1CC(c2ccccc2)CC1=O (stereo not given)	.	-	-	-	-	-	-	-	-	-	?	-
CCCCNC(=O)[C@H](CSCc1ccccc1)N1Cc2ccccc2C1=O	-2.6	-	-	-	-	-	?	-	-	-	0.017	-
Cc1nc(N)c(C#N)c(-c2ccc3c(c2)OCO3)c1C	.	-	-	-	-	-	.	.	.	.	.	.
CCc1nc(N2CCCCC2)c2oc3ccccc3c2n1	-	-	-	-	-	-	.	.	.	.	.	.
COc1cccc(-c2cccc(NC(=O)C3CCN(Cc4ccon4)CC3)c2)c1	.	-	-	-	-	-	.	.	.	.	.	.
CSc1nsc(N/N=C/c2ccc3c(c2)OCO3)c1C#N	8.22	-	-	-	-	-	-	-	-	-	-	-
[N-]=[N+]=NCC/C=C\C1NS(=O)(=O)OCC1O (stereo not given)	.	-	-	-	-	-	.	.	.	.	.	.
COc1ccc(/C=N/N2CCN(c3ccccc3OC)CC2)cc1Br	.	-	-	-	-	-	.	.	.	.	.	.
O=C(c1ccc(N2CCCC2=O)cc1)N1CCN(c2ccccc2F)CC1	.	-	-	-	-	-	.	.	.	.	.	.
O=C(N/N=C/c1ccc(OC2CSC2)cc1)c1ccccc1	-	-	-	-	-	-	.	.	.	.	.	.
COc1ccc(OC)c(C(=O)COC(=O)c2c(OC)cccc2OC)c1	-	-	-	-	-	-	.	.	.	.	.	.
CN(C)S(=O)(=O)c1ccc(C(=O)Nc2nnc(-c3cccs3)o2)cc1	-	-	-	-	-	-	.	.	.	.	.	.
CCOC(=O)c1csc(Nc2nc3ccc(F)cc3s2)n1	27	-	-	-	-	-	0.02	0.079	-	0.056	0.057	0.018
CC1(C)CC2(CCO1)C(Nc1ccccc1)=NC(=S)N2c1ccccc1 (stereo not given)	14	.	-	-	-	-	0.014	0.034	-	0.021	-	0.014
Cc1onc(-c2c(F)cccc2Cl)c1C(=O)OCC(=O)Nc1cccc(S(=O)(=O)N(C)C)c1	.	-	.	.	.	.	.	.	.	.	.	.
COc1ccc(C2/C=C\CN(CC3CC3)CC(=O)N2Cc2ccc(F)cc2)cc1 (stereo not given)	-3.4	-	-	-	-	-	-	-	-	-	0.017	-
FC(F)(F)c1ccccc1CN1CCN(C2CCCCCC2)CC1	-	-	-	-	-	-	.	.	.	.	.	.
CCOc1ccccc1N1CCN(C(=O)/C=C/c2cccc([N+](=O)[O-])c2)CC1	-3.84	-	-	-	-	-	-	-	0.0268	0.00569	0.0165	?
CNc1sc(C(=O)c2cccs2)c(N)c1-c1nc2ccccc2s1	-	-	-	-	-	-	.	.	.	.	.	.
CCCC(c1nnnn1CC1CCCO1)N1CCN(c2nc3ccccc3s2)CC1 (stereo not given)	-3.8	-	-	-	-	-	-	-	-	-	0.013	-
CC(=O)N1C[C@H]2CON(C)[C@H]2C[C@H]1c1ccccc1Br	.	-	.	.	.	.	.	.	.	.	.	.
Cc1ccccc1NC(=O)Cn1c(O)c(N=NC(=O)c2ccccc2O)c2ccccc21	-	-	-	-	-	-	.	.	.	.	.	.
S=c1[nH]nc(CCc2ccc(Cl)cc2)o1	-7.8	-	-	-	-	-	-	-	0.023	-	0.04	-
CSCCC(NC(=O)c1ccccc1Br)C(=O)NNC(=O)c1cc(C)oc1C (stereo not given)	.	-	.	.	.	.	.	.	.	.	.	.
CCc1ccc(-n2cc(-c3ccc([N+](=O)[O-])cc3)[nH]c2=S)cc1	-	-	-	-	-	-	.	.	.	.	.	.
SMILES	Cl transport mod	KCNK3 inh	KCNQ1 inh	KCNQ1 act	hERG rescue	KCNK9 inh	KCC2 secondary	KCC2 bumet counter	KCC2 secondary2	HEK counter1	KCC2 ouabain	HEK counter2
O=C(NCc1ccccc1C(F)(F)F)C1CC(c2cccc(F)c2)=NO1 (stereo not given)	-2.7	-	-	-	-	-	-	-	-	-	-	-
CN1C[C@@H]2[C@@H]3C(=O)N(Cc4ccccc4)C(=O)[C@@H]3[C@](Cc3ccccc3)(C1=O)N2C(=O)c1ccc(C(C)(C)C)cc1	.	-	.	.	.	.	.	.	.	.	.	.
Cc1cccc(N2CCN(C(=O)Cn3cnc4c3c(=O)n(C)c(=O)n4C)CC2)c1C	-	-	-	-	-	-	.	.	.	.	.	.
Cc1ccc(OCCCn2c(=O)sc3ccccc32)cc1	5.8	-	-	-	-	-	-	-	-	-	-	?
O=C(Nc1nnc(-c2ccco2)o1)c1cccc(Cl)c1	23.5	-	-	-	-	-	0.0193	0.0628	-	0.034	0.0488	0.0146
Cc1ccc(C)c(NC(=S)N/N=C2\CCc3ccccc32)c1	24	-	-	-	-	-	0.014	0.075	-	0.071	0.043	0.018
S=C(N/N=C/c1ccccc1Cl)Nc1cccc(Cl)c1Cl	7	-	-	12	9.8	-	-	0.045	0.047	0.031	0.048	0.026
O=C1OC=NC1=Cc1ccccc1	.	-	.	.	.	.	.	.	.	.	.	.
O=[N+]([O-])c1cc(-c2nc(-c3ccncc3)no2)cc([N+](=O)[O-])c1	-	-	-	-	-	-	.	.	.	.	.	.
CCCn1c(NC(=S)Nc2ccccc2)nc2ccccc21	28	-	-	-	-	-	?	0.018	-	0.0092	0.038	-
COC(=O)Cn1nnc(N2CCOCC2)n1	-	-	-	-	-	-	.	.	.	.	.	.
Cc1ccc2nsnc2c1NS(=O)(=O)c1c(C)ccc2nsnc12	7.6	-	-	-	-	-	-	0.028	-	0.02	0.029	0.019
O=C(Cn1nc(-c2ccccc2)ccc1=O)NCc1ccc2c(c1)OCO2	-3.28	-	-	-	-	-	-	?	0.0251	-	?	-
